Experimental data published in ChEMBL document CHEMBL5038630 (J Med Chem, 2022).
Active and inactive are the calls of the source. No cut-off for these calls is given here.

How the values were obtained:
[1] = system: Oocyte; test: Agonist activity at wild type GluN1/GluN2A-V783L mutant NMDA receptor (unknown origin) expressed in Xenopus oocytes assessed as relative maximal efficacy measured at 10 uM after 4 days in presence of glycine by two-electrode voltage-clamp recording assay relative to glycine; assay type: cell-based; details: Homo sapiens, time 4.0 day
How it was run: (§1)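 Oocytes expressing GluN1 with wild-type GluN2A or with the GluN2A-V783L or V783F mutant were BAPTA-injected and recorded by TEVC in continuous 300 μM L-Glu. […] Values are mean ± SEM from 3–8 oocytes, compared with wild type by two-way ANOVA with Tukey's test.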

[2] = system: GluN1/GluN2A (Rattus norvegicus); test: Agonist activity at wild type GluN1/GluN2A NMDA receptor (rat) expressed in Xenopus oocytes assessed as relative maximal efficacy measured at 10 uM after 4 days in presence of glycine by two-electrode voltage-clamp recording assay relative to glycine; details: filed as agonist, time 4.0 day
[3] = Agonist activity at wild type GluN1/GluN2A NMDA receptor (unknown origin) expressed in Xenopus oocytes measured after 4 days in presence of L-glutamate by two-electrode voltage-clamp recording assay; details: Homo sapiens, Oocyte, 96 h
[4] = system: Oocyte; test: Agonist activity at wild type GluN1/ GluN2A-V783F mutant NMDA receptor (unknown origin) expressed in Xenopus oocytes assessed as relative maximal efficacy measured at 10 uM after 4 days in presence of glycine by two-electrode voltage-clamp recording assay relative to glycine; assay type: cell-based; details: Homo sapiens, time 4.0 day; how it was run: as §1
[5] = Binding affinity at recombinant GluN1a/GluN2B NMDA receptor (unknown origin) expressed in Xenopus oocytes measured after 4 days in presence of L-glutamte by two-electrode voltage-clamp recording assay; assay type: cell-based, Homo sapiens; details: oocyte
[6] = Agonist activity at GluN1/GluN2A V783F mutant NMDA receptor (unknown origin) expressed in Xenopus oocytes measured after 4 days in presence of glycine by two-electrode voltage-clamp recording assay; assay type: cell-based; details: Homo sapiens, Oocyte, 96 h
How it was run: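 Rat GluN1 and GluN2A cRNA (1:2) injected into Xenopus oocytes, which received 50 nL of 50 mM BAPTA 10–30 min before recording. TEVC done 2–4 days after injection at room temperature, −40 mV, in 90 mM NaCl, 1 mM KCl, 10 mM HEPES, 0.5 mM BaCl2, 0.01 mM EDTA, pH 7.4. Agonist applied with 300 μM L-Glu continuously present, DMSO <0.5%.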

[7] = molecular target: Ionotropic glutamate receptor NMDA 1/2D (Rattus norvegicus, UniProt P35439+Q62645); test: Agonist activity at rat GluN1/GluN2D NMDA receptor expressed in Xenopus oocytes measured after 4 days in presence of L-glutamte by two-electrode voltage-clamp recording assay; assay type: cell-based, Oocyte
Chain of Ionotropic glutamate receptor NMDA 1/2D (Q62645 whole entry, other chains not shown): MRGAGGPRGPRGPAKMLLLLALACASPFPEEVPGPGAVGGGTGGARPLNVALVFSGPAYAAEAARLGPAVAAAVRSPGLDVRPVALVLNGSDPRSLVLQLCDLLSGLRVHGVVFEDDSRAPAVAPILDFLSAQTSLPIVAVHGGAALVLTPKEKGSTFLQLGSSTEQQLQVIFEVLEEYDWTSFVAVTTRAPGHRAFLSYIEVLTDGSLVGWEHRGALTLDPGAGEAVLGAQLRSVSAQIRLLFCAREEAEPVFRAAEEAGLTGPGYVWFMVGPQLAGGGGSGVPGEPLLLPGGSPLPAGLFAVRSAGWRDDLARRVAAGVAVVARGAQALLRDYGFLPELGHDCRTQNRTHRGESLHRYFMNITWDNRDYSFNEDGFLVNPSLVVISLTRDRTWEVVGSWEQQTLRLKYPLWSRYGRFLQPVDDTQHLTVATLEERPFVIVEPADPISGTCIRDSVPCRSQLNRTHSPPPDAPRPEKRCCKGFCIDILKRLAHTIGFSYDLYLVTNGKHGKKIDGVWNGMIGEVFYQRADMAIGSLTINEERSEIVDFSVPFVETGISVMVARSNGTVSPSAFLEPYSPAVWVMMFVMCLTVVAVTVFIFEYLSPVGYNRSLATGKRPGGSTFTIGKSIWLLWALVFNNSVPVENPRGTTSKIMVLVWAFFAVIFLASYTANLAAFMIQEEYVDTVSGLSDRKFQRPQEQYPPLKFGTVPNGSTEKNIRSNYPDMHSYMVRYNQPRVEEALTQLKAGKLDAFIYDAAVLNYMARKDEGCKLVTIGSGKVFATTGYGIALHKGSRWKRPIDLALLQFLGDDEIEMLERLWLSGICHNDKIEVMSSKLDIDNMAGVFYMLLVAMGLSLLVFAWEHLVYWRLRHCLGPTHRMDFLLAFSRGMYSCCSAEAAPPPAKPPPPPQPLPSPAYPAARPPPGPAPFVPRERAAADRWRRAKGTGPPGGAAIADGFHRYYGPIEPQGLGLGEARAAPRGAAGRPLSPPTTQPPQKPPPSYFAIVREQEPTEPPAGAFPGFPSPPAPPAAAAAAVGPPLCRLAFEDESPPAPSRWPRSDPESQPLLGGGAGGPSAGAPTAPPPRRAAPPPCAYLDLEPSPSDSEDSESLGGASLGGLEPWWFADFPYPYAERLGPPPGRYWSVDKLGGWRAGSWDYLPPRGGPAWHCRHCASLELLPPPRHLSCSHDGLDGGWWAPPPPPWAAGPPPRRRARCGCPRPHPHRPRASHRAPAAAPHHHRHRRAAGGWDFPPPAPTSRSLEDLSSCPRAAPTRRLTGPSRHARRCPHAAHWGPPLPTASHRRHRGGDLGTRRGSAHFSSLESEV
How it was run: (§2)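 Xenopus oocytes were injected with rat GluN1 and GluN2C or GluN2D cRNA (1:2) and recorded by TEVC 2–4 days later at −40 mV, room temperature, pH 7.4 HEPES/NaCl/BaCl2 saline. Concentration-response with 300 μM L-Glu present. NR means <5% response at the concentration given. DMSO ≤0.5%. 3–14 oocytes.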

[8] = system: Oocyte; test: Agonist activity at mutant GluN1 F484A/T518 mutant//GluN3A NMDA receptor (unknown origin) expressed in Xenopus oocytes measured after 4 days in presence of glycine by two-electrode voltage-clamp recording assay; assay type: cell-based; details: Homo sapiens, time 4.0 day
[9] = system: Oocyte; test: Agonist activity at recombinant GluN1a/GluN2B NMDA receptor (unknown origin) expressed in Xenopus oocytes assessed as inhibition of glycine-induced activation of current measured at 10 uM after 4 days in presence of L-glutamte by two-electrode voltage-clamp recording assay; assay type: cell-based; details: Homo sapiens, filed as agonist, time 4.0 day
How it was run: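 Oocytes expressing GluN1/2B were BAPTA-injected and held under two-electrode voltage clamp in continuous 300 μM L-Glu. […] Values are mean ± SEM from 12 oocytes.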

[10] = molecular target: Glutamate NMDA receptor; Grin1/Grin2b (Rattus norvegicus, UniProt P35439+Q00960); test: Agonist activity at rat GluN1/GluN2B NMDA receptor expressed in Xenopus oocytes measured after 4 days in presence of L-glutamte by two-electrode voltage-clamp recording assay; assay type: cell-based, Oocyte
Chain of Glutamate NMDA receptor; Grin1/Grin2b (Q00960 whole entry, other chains not shown): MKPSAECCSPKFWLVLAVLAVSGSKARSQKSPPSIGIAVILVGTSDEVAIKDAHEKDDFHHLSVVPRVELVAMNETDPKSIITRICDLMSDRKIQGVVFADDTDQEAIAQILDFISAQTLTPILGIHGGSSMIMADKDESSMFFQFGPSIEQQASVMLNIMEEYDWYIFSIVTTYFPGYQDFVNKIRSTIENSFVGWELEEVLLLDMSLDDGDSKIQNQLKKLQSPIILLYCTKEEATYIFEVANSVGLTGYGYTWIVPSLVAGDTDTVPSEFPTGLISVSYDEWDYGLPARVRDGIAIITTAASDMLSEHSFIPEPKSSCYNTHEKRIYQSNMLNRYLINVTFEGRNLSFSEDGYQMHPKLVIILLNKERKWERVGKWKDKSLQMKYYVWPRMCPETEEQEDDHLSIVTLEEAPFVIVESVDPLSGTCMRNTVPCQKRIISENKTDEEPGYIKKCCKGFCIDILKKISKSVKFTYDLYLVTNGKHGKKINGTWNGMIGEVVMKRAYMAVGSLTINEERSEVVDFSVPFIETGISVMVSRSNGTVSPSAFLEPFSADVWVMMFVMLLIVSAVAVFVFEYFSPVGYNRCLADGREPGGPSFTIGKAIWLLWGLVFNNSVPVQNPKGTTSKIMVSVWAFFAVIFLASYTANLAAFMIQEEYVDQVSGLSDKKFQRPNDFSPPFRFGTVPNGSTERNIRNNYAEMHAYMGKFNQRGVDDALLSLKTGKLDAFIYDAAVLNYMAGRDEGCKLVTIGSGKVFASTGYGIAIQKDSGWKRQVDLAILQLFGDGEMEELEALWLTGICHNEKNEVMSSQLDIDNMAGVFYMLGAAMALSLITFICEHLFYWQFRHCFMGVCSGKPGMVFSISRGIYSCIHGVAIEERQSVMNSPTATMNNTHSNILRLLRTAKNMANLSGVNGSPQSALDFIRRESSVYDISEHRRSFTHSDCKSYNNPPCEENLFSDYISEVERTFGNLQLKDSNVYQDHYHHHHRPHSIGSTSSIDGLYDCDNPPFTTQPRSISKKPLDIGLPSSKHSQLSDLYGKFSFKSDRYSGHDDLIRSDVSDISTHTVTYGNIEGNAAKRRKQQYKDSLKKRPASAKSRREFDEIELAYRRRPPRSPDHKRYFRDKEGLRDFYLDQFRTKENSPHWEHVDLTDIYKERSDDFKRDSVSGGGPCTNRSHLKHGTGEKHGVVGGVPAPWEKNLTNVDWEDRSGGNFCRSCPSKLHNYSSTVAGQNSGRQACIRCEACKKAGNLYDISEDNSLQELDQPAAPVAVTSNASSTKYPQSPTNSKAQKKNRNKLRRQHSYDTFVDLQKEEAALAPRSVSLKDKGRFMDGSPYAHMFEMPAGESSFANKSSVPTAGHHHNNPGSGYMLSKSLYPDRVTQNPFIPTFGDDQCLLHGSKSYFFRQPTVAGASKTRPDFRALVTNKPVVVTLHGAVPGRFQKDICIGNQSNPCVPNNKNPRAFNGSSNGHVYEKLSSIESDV
How it was run: (§3)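 Rat GluN1 plus GluN2A or GluN2B cRNA (1:2) in Xenopus oocytes. TEVC at −40 mV, room temperature, 2–4 days post-injection. Bath: 90 mM NaCl, 1 mM KCl, 10 mM HEPES, 0.5 mM BaCl2, 0.01 mM EDTA, pH 7.4. Oocytes were BAPTA-injected before recording. Agonist applied with 300 μM L-Glu throughout. NR means <5% response at the stated concentration. 3–14 oocytes.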

[11] = system: Oocyte; test: Agonist activity at mutant GluN1 F484A/T518 mutant//GluN3B NMDA receptor (unknown origin) expressed in Xenopus oocytes measured after 4 days in presence of glycine by two-electrode voltage-clamp recording assay; assay type: cell-based; details: Homo sapiens, time 4.0 day
[12] = molecular target: Glutamate NMDA receptor; Grin1/Grin2a (Rattus norvegicus, UniProt P35439+Q00959); test: Agonist activity at rat GluN1/GluN2A NMDA receptor expressed in Xenopus oocytes measured after 4 days in presence of L-glutamte by two-electrode voltage-clamp recording assay; assay type: cell-based, Oocyte; how it was run: as §3
[13] = molecular target: Glutamate NMDA receptor; Grin1/Grin2c (Rattus norvegicus, UniProt P35439+Q00961); test: Agonist activity at rat GluN1/GluN2C NMDA receptor expressed in Xenopus oocytes measured after 4 days in presence of L-glutamte by two-electrode voltage-clamp recording assay; assay type: cell-based, Oocyte; how it was run: as §2
Chain of Glutamate NMDA receptor; Grin1/Grin2c (Q00961 whole entry, other chains not shown): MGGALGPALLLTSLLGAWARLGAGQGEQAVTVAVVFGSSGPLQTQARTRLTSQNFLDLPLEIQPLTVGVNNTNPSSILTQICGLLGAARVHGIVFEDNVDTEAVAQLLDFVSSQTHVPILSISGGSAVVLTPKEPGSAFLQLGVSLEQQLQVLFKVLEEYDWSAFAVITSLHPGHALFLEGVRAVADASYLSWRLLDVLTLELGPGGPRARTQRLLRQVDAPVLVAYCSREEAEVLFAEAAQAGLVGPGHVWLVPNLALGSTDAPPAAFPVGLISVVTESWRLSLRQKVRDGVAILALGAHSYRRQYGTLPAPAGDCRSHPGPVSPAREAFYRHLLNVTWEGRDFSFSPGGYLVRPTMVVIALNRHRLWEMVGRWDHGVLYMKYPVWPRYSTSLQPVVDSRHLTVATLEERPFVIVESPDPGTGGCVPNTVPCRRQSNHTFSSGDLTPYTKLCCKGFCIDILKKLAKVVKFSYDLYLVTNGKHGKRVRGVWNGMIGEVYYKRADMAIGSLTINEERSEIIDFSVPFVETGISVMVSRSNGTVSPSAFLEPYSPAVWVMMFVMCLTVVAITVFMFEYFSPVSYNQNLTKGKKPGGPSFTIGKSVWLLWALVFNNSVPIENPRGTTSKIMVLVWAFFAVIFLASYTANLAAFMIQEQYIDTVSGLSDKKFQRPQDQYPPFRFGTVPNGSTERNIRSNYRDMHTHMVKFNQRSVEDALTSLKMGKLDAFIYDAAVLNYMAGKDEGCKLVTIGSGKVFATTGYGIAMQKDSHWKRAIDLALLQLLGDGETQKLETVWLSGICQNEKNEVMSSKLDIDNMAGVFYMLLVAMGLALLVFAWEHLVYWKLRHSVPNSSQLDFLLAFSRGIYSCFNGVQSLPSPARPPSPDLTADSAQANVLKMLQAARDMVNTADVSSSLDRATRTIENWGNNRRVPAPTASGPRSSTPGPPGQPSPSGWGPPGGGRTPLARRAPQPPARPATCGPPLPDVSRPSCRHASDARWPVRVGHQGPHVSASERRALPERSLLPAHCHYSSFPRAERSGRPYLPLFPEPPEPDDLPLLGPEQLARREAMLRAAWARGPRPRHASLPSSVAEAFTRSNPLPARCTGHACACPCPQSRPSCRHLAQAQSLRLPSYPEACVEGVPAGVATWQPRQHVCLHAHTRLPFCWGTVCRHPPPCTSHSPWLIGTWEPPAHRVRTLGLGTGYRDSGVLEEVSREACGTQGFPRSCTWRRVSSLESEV

Rmax [1]: 30%
Rmax [2]: 45%
EC50 [3]: 110 nM
Rmax [4]: 9%
Ki [5]: 100 nM
EC50 [6]: 410 nM
EC50 [7]: 150 nM
inhibition [8]: inactive
inhibition [9]: 47%
IC50 [10]: 10000 nM
inhibition [11]: inactive
EC50 [12]: 93 nM
EC50 [13]: 63 nM
SMILES: CCc1ccccc1-c1ccc(C(=O)NC[C@@H](N)C(=O)O)o1
